The source made the active and inactive calls. No cut-off for these calls is given here.

The text below walks through data of ChEMBL document CHEMBL4680231, “A glutathione-responsive photosensitizer with fluorescence resonance energy transfer characteristics for imaging-guided targeting photodynamic therapy” (Eur J Med Chem, 2020).

Data set [1] can be described thus: Prodrug activation in DMF assessed as pseudo-first-order kinetics at 10 uM incubated for 720 mins in presence of 10 mM GSH by fluorescence spectroscopic analysis. The following applies: 12 h.
Data set [2] deals with HeLa. Briefly: Cytotoxicity against human HeLa cells assessed as reduction cell viability preincubated for 24 hrs in dark condition followed by irradiated with 20 mW cm^-2 light by MTT assay. The format is functional, cell-based. In a few lines:
(§1)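 MTT assay. About 6000 cells per well were seeded and left overnight at 37 °C, 5% CO2. Compound was added at a range of concentrations in DMEM (1% DMSO, 0.05% Tween 80) for 24 h in the dark, then the medium was replaced. Irradiated wells received a 670 nm LED at 20 mW·cm⁻² for 2 min (2.4 J·cm⁻²); dark wells were not irradiated. Cells were incubated overnight, then MTT for 4 h, DMSO added, OD read at 490 nm. Three independent experiments, each in sextuplicate. IC50 is the concentration killing 50% of cells.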
(In general: Formazan colour is commonly taken as a measure of viable cells.)

The nature of data set [3]: Prodrug activation in mouse H22 cells assessed as increase in fluorescence at 10 uM after 8 hrs in presence of GSH by confocal laser scanning microscopic method. The data set is classed as cell-based. The following applies: h22, 8 h. A digest of the protocol: (§2)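 Cells (10^5 per confocal dish) were seeded in DMEM overnight at 37 °C, 5% CO2. They were pretreated with 5 mM GSH in DMEM, or medium alone, for 2 h, then washed. Compound at 10 μM was added for 8 h. Intracellular fluorescence was read by confocal microscopy (excitation 633 nm) or by flow cytometry under the same conditions.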

Data set [4] can be described thus: Prodrug activation in human HeLa cells assessed as increase in fluorescence at 10 uM after 8 hrs by flow cytometric analysis. The data set is classed as cell-based. A digest of the protocol: as §2
In general terms: A flow cytometer gives signals particle by particle.

Data set [5] is described as follows: Prodrug activation in human A549 cells assessed as increase in fluorescence at 10 uM after 8 hrs by flow cytometric analysis. The data set is classed as cell-based. Particulars: a549, 8 h. A digest of the protocol: as §2
Data set [6] is described as follows: Prodrug activation in human A549 cells assessed as increase in fluorescence at 10 uM after 8 hrs in presence of GSH by flow cytometric analysis. The data set is classed as cell-based. The following applies: a549, 8 h. In a few lines:
as §2

Data set [7] in a line: Prodrug activation in HELF cells assessed as increase in fluorescence at 10 uM after 8 hrs in presence of GSH by flow cytometric analysis. The data set is classed as cell-based. Particulars: human, primary lung fibroblast. In a few lines: as §2
The test system of data set [8] is A549. Briefly: Induction of ROS generation in human A549 cells at 10 uM incubated for 12 hrs irradiated with 20 mW cm^-2 light in presence of GSH by DCFH-DA staining based confocal laser scanning microscopic method. The format is functional, cell-based. In a few lines: (§3)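 Cells were seeded in confocal dishes overnight. Pretreatment was GSH 5 mM in DMEM for 2 h, or vitamin C 100 μM for 1 h, before compound at 10 μM for 12 h. DCFH-DA was added for 1 h, then 5 PBS washes and transfer to serum-free, phenol red-free DMEM. Cells were irradiated at 670 nm, 20 mW·cm⁻², for 3 min. Confocal imaging used λex 488 nm for DCF and 633 nm for the photosensitizer.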

Data set [9] has as its system Primary lung fibroblast. Briefly: Induction of ROS generation in human HELF cells at 10 uM incubated for 12 hrs irradiated with 20 mW cm^-2 light in presence of GSH by DCFH-DA staining based confocal laser scanning microscopic method. The data set is classed as functional, cell-based. In a few lines: as §3
Data set [10] relates to A549. Briefly: Induction of ROS generation in human A549 cells at 10 uM incubated for 12 hrs irradiated with 20 mW cm^-2 light in presence of vitamin C by DCFH-DA staining based confocal laser scanning microscopic method. The format is functional, cell-based. In a few lines: as §3
For data set [11], the system named is HeLa. Briefly: Induction of ROS generation in human HeLa cells at 10 uM incubated for 12 hrs irradiated with 20 mW cm^-2 light in presence of vitamin C by DCFH-DA staining based confocal laser scanning microscopic method. The data set is classed as functional, cell-based. A digest of the protocol: as §3
Data set [12] concerns Primary lung fibroblast. Briefly: Induction of ROS generation in human HELF cells at 10 uM incubated for 12 hrs irradiated with 20 mW cm^-2 light in presence of vitamin C by DCFH-DA staining based confocal laser scanning microscopic method. The data set is classed as functional, cell-based. A digest of the protocol: as §3
Data set [13] deals with H22. Briefly: Cytotoxicity against mouse H22 cells assessed as reduction cell viability up to 10 uM after 24 hrs in dark condition by MTT assay. The format is cell-based. The following applies: h22, 24 h. A digest of the protocol: as §1
Data set [14] is described as follows: Drug localization in mitochondria of human A549 cells assessed as GSH mediated cleavage at 10 uM after 12 hrs by Mito-Tracker Green dye based confocal laser scanning microscopic method. The following applies: a549, 12 h. The format is ADME. In a few lines:
(§4)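 Cells were seeded in confocal dishes overnight, then given compound at 10 μM for 12 h. Staining was DAPI for 20 min, or Lyso-Tracker Red or Mito-Tracker Green for 60 min, followed by 5 PBS washes. Images were taken by confocal microscopy with excitation/detection of 405/425-475 nm (DAPI), 543/550-620 nm (Lyso) and 488/510-570 nm (Mito). Colocalization was judged from line intensity profiles.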

The nature of data set [15]: Drug localization in lysosome of human A549 cells assessed as GSH mediated cleavage at 10 uM after 12 hrs by Lyso-Tracker Red dye based confocal laser scanning microscopic method. The format is ADME, subcellular. The following applies: a549, 12 h. In a few lines:
as §4

A short description of data set [16]: Drug localization in nucleus of human A549 cells assessed as GSH mediated cleavage at 10 uM after 12 hrs by DAPI dye based confocal laser scanning microscopic method. The format is ADME, subcellular. The following applies: a549, 12 h. A digest of the protocol: as §4
The test system of data set [17] is H22. Briefly: Photodynamic antitumor activity against mouse H22 cells implanted in Kunming mouse assessed as reduction in tumour weight at 2 mg/kg, iv administered at […] post-implantation followed by irradiated with 100 mW/cm2 […] and measured up to 15 days. The data set is classed as functional, organism-based. The following applies: time 15.0 day. A digest of the protocol:
(§5)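 Mice carried subcutaneous H22 tumours of about 50 mm³ and were randomised into 5 groups of 5. They received saline or compound at 2 mg/kg (100 μL) i.v. on days 1, 4 and 7. Light groups were irradiated at 670 nm, 100 mW/cm², 12 h after each dose. Tumour volume and body weight were recorded daily for 15 days. Tumours were then excised and weighed, fixed in 4% paraformaldehyde, paraffin-embedded and H&E stained. Apoptotic and necrotic areas were scored microscopically.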

Data set [18] concerns H22. Briefly: Photodynamic antitumor activity against mouse H22 cells implanted in Kunming mouse assessed as reduction in tumour size at 2 mg/kg, iv administered at […] post-implantation followed by irradiated with 100 mW/cm2 […] and measured up to 15 days. The data set is classed as functional, organism-based. Particulars: time 15.0 day. A digest of the protocol: as §5

The nature of data set [19]: Prodrug activation in DMF at 10 uM incubated for 720 mins in presence of 2 uM GSH by fluorescence spectroscopic analysis. The following applies: 12 h.
Data set [20] can be described thus: Prodrug activation in DMF at 10 uM incubated for 720 mins in presence of 10 mM GSH by fluorescence spectroscopic analysis. Particulars: 12 h.
Data set [21] in a line: Drug uptake in Kunming mouse implanted with H22 cells at 2 mg/kg, iv and measured up to 24 hrs by FMT assay. The data set is classed as ADME, organism-based. The following applies: in vivo. In a few lines:
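Mice carried subcutaneous back tumours from H22 cells (10^7 cells/mL, 100 μL), used at about 50 mm³. They received a single tail-vein injection of 2 mg/kg (200 μL), with saline as control, 3 mice per group. Whole-body fluorescence molecular tomography was taken at 0, 2, 6, 12 and 24 h. At 24 h, tumour, heart, liver, spleen, lung and kidney were imaged ex vivo.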

As usually defined, the IC50 is the concentration that gives 50% inhibition. As for `COCCOCCOCCOc1ccc(/C=C/C2=[N+]3C(=C(c4ccc(OCc5cn(CCSSCCn6cc(COc7ccc(C8=C9C(C)=CC(/C=C/c%10ccc(N(C)C)cc%10)=[N+]9[B-](F)(F)n9c(/C=C/c%10ccc(N(C)C)cc%10)cc(C)c98)cc7)nn6)nn5)cc4)c4c(C)c(I)c(/C=C/c5ccc(OCCOCCOCCOC)cc5)n4[B-]3(F)F)C(C)=C2I)cc1`, the K in [1] is on record as 5.8 10^-3/min. In addition, the IC50 in the data set on HeLa [2] (light or radiation study) was determined as 670 nM. Moreover, the Drug metabolism result in data set [3], in [4], in data set [5], in [6] and in data set [7] was “Metabolite_Detected” throughout. The outcome in the data set on A549 [8], in the data set on Primary lung fibroblast [9], in the data set on H22 [17] and with H22 [18] was Active. For the same molecule, the result in the data set with A549 [10], in the data set with HeLa [11] and in the data set on Primary lung fibroblast [12] was inactive. For the same molecule, the Activity entry in the data set with H22 [13] was “Non-Toxic”. Besides, the Drug uptake entry in data set [14] is reported as “Active”; in [15], “Active”; in data set [16], “Not Active”.
Regarding `COCCOCCOCCOc1ccc(/C=C/C2=[N+]3C(=C(c4ccc(OCc5cn(CCCCCCn6cc(COc7ccc(C8=C9C(C)=CC(/C=C/c%10ccc(N(C)C)cc%10)=[N+]9[B-](F)(F)n9c(/C=C/c%10ccc(N(C)C)cc%10)cc(C)c98)cc7)nn6)nn5)cc4)c4c(C)c(I)c(/C=C/c5ccc(OCCOCCOCCOC)cc5)n4[B-]3(F)F)C(C)=C2I)cc1`, the Drug metabolism entry in data set [19], in data set [20], in data set [3], in data set [4], in data set [5] and in data set [6] was “Metabolite_Notdetected” throughout. Also, the Drug metabolism result in [7] was “Metabolite_Notdetected”. Moreover, the outcome with HeLa [2], in the data set on A549 [8], in the data set on Primary lung fibroblast [9], in the data set on A549 [10], in the data set on HeLa [11] and in the data set on Primary lung fibroblast [12] was inactive. Further, the Activity result in the data set on H22 [13] is listed as “Non-Toxic”. Further, the Drug uptake result in data set [21] is reported as “Active”. For the same molecule, the result in the data set with H22 [17] and in the data set with H22 [18] was Active.
